Values after ≈ are worked out from the molar mass of the structure shown. Active and inactive are the calls of the source. The rule behind the calls is not given here.
Columns and labels:
[1] = test system: Schizosaccharomyces pombe; assay: Antifungal activity against Schizosaccharomyces pombe assessed as reduction in fungal growth incubated for overnight by serial dilution assay; type: functional
Method in brief: (§1)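 MIC50 determined against five fungi (C. albicans, M. hiemalis, R. glutinis, S. pombe, W. anomalus), with nystatin as positive control. Values given in µg/mL; "–" means no inhibition under test conditions.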

Mucor hiemalis = assay: Antifungal activity against Mucor hiemalis assessed as reduction in fungal growth incubated for overnight by serial dilution assay; type: functional; method in brief: as §1
Wickerhamomyces anomalus = assay: Antifungal activity against Wickerhamomyces anomalus assessed as reduction in fungal growth incubated for overnight by serial dilution assay; type: functional; method in brief: as §1
Candida albicans = assay: Antifungal activity against Candida albicans assessed as reduction in fungal growth incubated for overnight by serial dilution assay; type: functional; method in brief: as §1
Rhodotorula glutinis = assay: Antifungal activity against Rhodotorula glutinis assessed as reduction in fungal growth incubated for overnight by serial dilution assay; type: functional; method in brief: as §1
Escherichia coli = assay: Antibacterial activity against Escherichia coli assessed as reduction in microbial growth incubated for overnight by serial dilution assay; type: functional
Method in brief: (§2)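 MIC50 determined against Gram-positive and Gram-negative bacteria. Positive controls: oxytetracycline for most bacteria, ciprobay for A. baumannii, gentamycin for Ps. aeruginosa. Values given in µg/mL; "–" means no inhibition under test conditions.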

[2] = test system: Chromobacterium violaceum; assay: Antibacterial activity against Chromobacterium violaceum assessed as reduction in microbial growth incubated for overnight by serial dilution assay; type: functional; method in brief: as §2
Bacillus subtilis = assay: Antibacterial activity against Bacillus subtilis assessed as reduction in microbial growth incubated for overnight by serial dilution assay; type: functional; method in brief: as §2
Pseudomonas aeruginosa = assay: Antibacterial activity against Pseudomonas aeruginosa assessed as reduction in microbial growth incubated for overnight by serial dilution assay; type: functional, organism-based; method in brief: as §2
Staphylococcus aureus = assay: Antibacterial activity against Staphylococcus aureus assessed as reduction in microbial growth incubated for overnight by serial dilution assay; type: functional; method in brief: as §2
[3] = (§3) Cytotoxicity against human KB-3-1 cells assessed as reduction in cell viability after 5 days by MTT assay; type: toxicity, cell-based; details: human, KB-3-1 cells
Method in brief: (§4)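 Cytotoxicity read by MTT method against mammalian cell lines (human endocervical adenocarcinoma KB 3.1, mouse fibroblast L929), with epothilone B as positive control. IC50 reported in µM.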

[4] = Cytotoxicity against mouse L929 cells assessed as reduction in cell viability after 5 days by MTT assay; type: toxicity, cell-based; method in brief: as §4
Acinetobacter baumannii = assay: Antibacterial activity against Acinetobacter baumannii assessed as reduction in microbial growth incubated for overnight by serial dilution assay
KB 3-1 = assay: as §3; type: toxicity, cell-based; details: kb 3-1; method in brief: as §4

Compound | MIC [1] [µg/mL] | MIC (Mucor hiemalis) [µg/mL] | MIC (Candida albicans) [µg/mL] | MIC (Rhodotorula glutinis) [µg/mL] | Activity (Escherichia coli) | MIC (Bacillus subtilis) [µg/mL] | MIC (Wickerhamomyces anomalus; Hansenula anomala) [µg/mL] | Activity (Pseudomonas aeruginosa) | MIC (Staphylococcus aureus) [µg/mL] | IC50 at 5 days [3] [µM] | IC50 at 5 days [4] [µM] | Activity [2] | further results
NYSTATIN | 4.2 | 8.3 | 16.6 | 2.1 |  |  |  |  |  |  |  |  | MIC (Wickerhamomyces anomalus): 8.3 µg/mL
CN1C(=O)C23SSC4c5ccccc5O[C@]41C(=O)N2O[C@]1(C[C@H](O)C=CC1=O)[C@H]3O (stereo partly specified) | 66.6 (≈ 149 µM) | 8 (≈ 17.8 µM) | 66.6 (≈ 149 µM) | 33.3 (≈ 74.3 µM) | inactive | 16.6 | 33.3 (≈ 74.3 µM) | inactive | 8.3 | 49 | 42 |  | MIC [2]: 16.6 µg/mL
O=C(O)c1cn(C2CC2)c2cc(N3CCNCC3)c(F)cc2c1=O [CIPROFLOXACIN] |  |  |  |  |  |  |  |  |  |  |  |  | MIC (Acinetobacter baumannii): 0.53 µg/mL
CSC1c2ccccc2O[C@]12C(=O)N1O[C@]3(CCC=CC3=O)[C@@H](O)C1(SC)C(=O)N2C (stereo partly specified) |  |  |  |  | inactive | 66.6 |  | inactive | 66.6 | 15 | 5 | inactive | Activity [1]: inactive; Activity (Mucor hiemalis): inactive; Activity (Wickerhamomyces anomalus): inactive; Activity (Candida albicans): inactive; Activity (Rhodotorula glutinis): inactive
C/C(=C\c1csc(C)n1)[C@@H]1C[C@@H]2O[C@@H]2CCC[C@H](C)[C@H](O)[C@@H](C)C(=O)C(C)(C)[C@H](O)CC(=O)O1 |  |  |  |  |  |  |  |  |  | 4e-05 | 0.00052 |  | 
CN1C(=O)C23SSSC4c5ccccc5O[C@]41C(=O)N2O[C@]1(C[C@H](O)[C@H](O)CC1=O)[C@H]3O (stereo partly specified) | 66.6 (≈ 134 µM) | 66.6 (≈ 134 µM) | 66.6 (≈ 134 µM) | 66.6 (≈ 134 µM) | inactive | 66.6 | 33.3 (≈ 66.8 µM) | inactive |  |  | 50 | inactive | Activity (Staphylococcus aureus): inactive; IC50 (KB 3-1): Non-Toxic
CN1C(=O)C23SSC4c5ccccc5O[C@]41C(=O)N2O[C@]1(C[C@H](O)[C@H](O)CC1=O)[C@H]3O (stereo partly specified) | 66.6 (≈ 143 µM) | 33.3 (≈ 71.4 µM) |  | 66.6 (≈ 143 µM) | inactive | 33.3 | 66.6 (≈ 143 µM) | inactive | 33.3 | 54 | 58 | inactive | Activity (Candida albicans): inactive
CN(C)[C@@H]1C(O)=C(C(N)=O)C(=O)[C@@]2(O)C(O)=C3C(=O)c4c(O)cccc4[C@@](C)(O)[C@H]3[C@H](O)[C@@H]12 [OXYTETRACYCLINE] |  |  |  |  |  | 16.6 |  |  | 0.83 |  |  |  | MIC (Escherichia coli): 3.3 µg/mL; MIC [2]: 0.83 µg/mL
GENTAMICIN |  |  |  |  |  |  |  |  |  |  |  |  | MIC (Pseudomonas aeruginosa): 0.42 µg/mL

Source: ChEMBL document CHEMBL5584364, “Reaping the Chemical Diversity of Morinagamyces vermicularis Using Feature-Based Molecular Networking” (J Nat Prod, 2024)
